According to ChEMBL document CHEMBL4138067, “Design, synthesis and cytotoxicity of bengamide analogues and their epimers” (Medchemcomm, 2017):

Assays:
Assay type in all cases: functional
Lu1 = assay: Cytotoxicity in human Lu1 cells assessed as reduction in cell growth incubated for 72 hrs by neutral red staining based colorimetry; settings: Lu1, 72 h
Method in brief: (§1)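 Cells grown in D-MEM with 10% fetal calf serum, 2 mM L-glutamine, penicillin G, streptomycin and gentamicin, seeded at 3 × 10^3 cells per mL. Compound stocks in DMSO/H2O (1/9). Exposure 72 h at 37 °C in air/CO2 (95:5). Living cells stained with neutral red, optical density read at 540 nm. Run in triplicate. IC50 taken as concentration inhibiting growth to 50% of untreated control.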

HeLa = assay: Cytotoxicity in human HeLa cells assessed as reduction in cell growth incubated for 72 hrs by neutral red staining based colorimetry; method in brief: as §1
HL-60 = assay: Cytotoxicity in human HL60 cells assessed as reduction in cell growth incubated for 72 hrs by neutral red staining based colorimetry; settings: HL-60, 72 h; method in brief: as §1
KB = assay: Cytotoxicity in human KB cells assessed as reduction in cell growth incubated for 72 hrs by neutral red staining based colorimetry; method in brief: as §1
MCF7 = assay: Cytotoxicity in human MCF7 cells assessed as reduction in cell growth incubated for 72 hrs by neutral red staining based colorimetry; settings: MCF7, 72 h; method in brief: as §1
HepG2 = assay: Cytotoxicity in human HepG2 cells assessed as reduction in cell growth incubated for 72 hrs by neutral red staining based colorimetry; settings: HepG2, 72 h; method in brief: as §1

Structure (SMILES) | IC50 (Lu1) [µM] | IC50 (HeLa) [µM] | IC50 (HL-60) [µM] | IC50 (KB) [µM] | IC50 (MCF7) [µM] | IC50 (HepG2) [µM]
Cc1c2ccncc2c(C)c2c1[nH]c1ccccc12 [ELLIPTECINE] | 1.6 | 1.6 | 2 | 1.2 | 2.4 | –
CO[C@@H](C(=O)N[C@H]1CC[C@H](O)CNC1=O)[C@H](O)[C@@H](O)[C@H](O)/C=C/C(C)(C)C | 10 | > 150 | > 150 | 19.8 | 144 | 103
CO[C@@H](C(=O)N[C@@H]1CC[C@@H](O)CNC1=O)[C@H](O)[C@@H](O)[C@H](O)/C=C/C(C)(C)C | 17.2 | 15.4 | 12.1 | 5.1 | 165 | 21.3
CO[C@@H](C(=O)N[C@H]1CCCCNC1=O)[C@@H]1OC(C)(C)O[C@H](/C=C/C(C)(C)C)[C@@H]1O | > 150 | > 150 | > 150 | > 150 | > 150 | > 150
CO[C@@H](C(=O)N[C@@H]1CC[C@H](O)CNC1=O)[C@H](O)[C@@H](O)[C@H](O)/C=C/C(C)(C)C | 36.3 | > 150 | > 150 | 23.7 | 80.4 | 138
CO[C@@H](C(=O)N[C@H]1CC[C@@H](O)CNC1=O)[C@H](O)[C@@H](O)[C@H](O)/C=C/C(C)(C)C | 23.4 | > 150 | > 150 | 62.6 | 23.4 | > 150
CO[C@@H](C(=O)N[C@@H]1CCCCNC1=O)[C@@H]1OC(C)(C)O[C@H](/C=C/C(C)(C)C)[C@@H]1O | > 150 | > 150 | > 150 | > 150 | > 150 | > 150
CO[C@@H](C(=O)N[C@@H]1CCCCNC1=O)[C@H](O)[C@@H](O)[C@H](O)/C=C/C(C)(C)C | 0.5 | 2.1 | 5.3 | 1.1 | 0.2 | 1.1
CO[C@@H](C(=O)N[C@H]1CCCCNC1=O)[C@H](O)[C@@H](O)[C@H](O)/C=C/C(C)(C)C | 4.3 | 60.7 | 83.3 | 21 | 1.3 | 21.1
